# Experiments:
# [1] = biological target: T1, Human rhinovirus A protease (Human rhinovirus sp., UniProt Q4U254); assay: Inhibition of HRV Protease 3CP (serotype 14).; parameters: species or system Rhinovirus B
# T1 sequence (Q4U254 whole entry): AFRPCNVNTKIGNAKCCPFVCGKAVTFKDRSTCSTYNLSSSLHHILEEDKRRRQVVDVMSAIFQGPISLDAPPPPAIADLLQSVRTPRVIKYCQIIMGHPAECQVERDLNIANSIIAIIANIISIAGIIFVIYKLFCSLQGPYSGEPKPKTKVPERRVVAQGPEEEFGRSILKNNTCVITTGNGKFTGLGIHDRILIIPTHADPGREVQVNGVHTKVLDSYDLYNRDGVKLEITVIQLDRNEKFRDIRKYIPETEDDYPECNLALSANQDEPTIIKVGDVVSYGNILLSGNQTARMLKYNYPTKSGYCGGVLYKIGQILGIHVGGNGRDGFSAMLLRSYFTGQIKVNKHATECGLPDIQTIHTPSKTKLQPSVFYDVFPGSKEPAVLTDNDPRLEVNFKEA
# [2] = biological target: T2, Human rhinovirus A protease (Human rhinovirus sp.) (UniProt Q4U254); assay: Inhibitory activity against Human Rhinovirus Protease 3C (serotype 14); conditions: Rhinovirus B
# T2 sequence (whole entry): T1 sequence (Q4U254 whole entry)
# [3] = biological target: T2, Human rhinovirus A protease (Human rhinovirus sp.); assay: (§1) cytotoxicity against HRV Protease 3CP (serotype 14)
# [4] = biological target: T2, Human rhinovirus A protease (Human rhinovirus sp.); assay: cytotoxicity against HRV Protease 3CP (serotype 1A),; type: functional
# [5] = biological target: T2, Human rhinovirus A protease (Human rhinovirus sp.); assay: cytotoxicity against HRV Protease 3CP (serotype 10),; type: functional
# [6] = biological target: T2, Human rhinovirus A protease (Human rhinovirus sp.); assay: cytotoxicity against HRV Protease 3CP (serotype 14),; type: functional
# [7] = biological target: T2, Human rhinovirus A protease (Human rhinovirus sp.); assay: cytotoxicity against Human Rhinovirus Protease 3C (serotype 10); type: functional
# [8] = biological target: T2, Human rhinovirus A protease (Human rhinovirus sp.); assay: cytotoxicity against Human Rhinovirus Protease 3C (serotype 14); type: functional
# [9] = biological target: T2, Human rhinovirus A protease (Human rhinovirus sp.); assay: cytotoxicity against Human Rhinovirus Protease 3C (serotype 1A); type: functional
# [10] = Loss of compound (%metabolized) after 30 min exposure to human liver microsomes; type: ADME, Microsome; conditions: read-out: Metabolism
# Procedure, shortened: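 Pooled human liver microsomes (1 mg/mL, 6–8 livers) with 2 mM NADPH in 100 mM potassium phosphate pH 7.4 were preincubated 1 min at 37 °C. Compound was added at 25 μM and incubated 30 min, then quenched with acetonitrile. Loss was measured against time-zero controls by reversed-phase HPLC with UV at 215 nm.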
# [11] = biological target: T2, Human rhinovirus A protease (Human rhinovirus sp.); assay: cytotoxicity against HRV Protease 3CP (serotype 1A); type: functional
# [12] = biological target: T2, Human rhinovirus A protease (Human rhinovirus sp.); assay: cytotoxicity against HRV Protease 3CP (serotype 10); type: functional
# [13] = biological target: T2, Human rhinovirus A protease (Human rhinovirus sp.); assay: as §1; type: functional
# [14] = Half life upon exposure to human plasma; type: ADME, cell-free
# Procedure, shortened: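 Pooled heparinized human plasma from 10 donors (stored at -70 °C), or 100 mM potassium phosphate buffer pH 7.4, n = 3 each. Compound added from fresh 5 mM acetonitrile stock to 25 μM final. Incubated at 37 °C for 1–3 h with regular sampling, acetonitrile precipitation, HPLC-UV at 212 nm. Half-life from linear regression of mean concentration–time data.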
# [15] = Half life period after 15 mg/kg iv dose in Dogs; type: ADME, organism-based, Canis lupus familiaris; parameters: dose 15 mg/kg, route intravenous; conditions: dog, in vivo
# Procedure, shortened: (§2)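 Dogs (n = 3) received the compound iv or orally in 80:20 propylene glycol:water at 15.0 mg/mL. Blood was sampled periodically for up to 24 h. Plasma levels were measured by LC-MS (detection limit 5 ng/mL). Parameters came from noncompartmental analysis of each animal's concentration–time data.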
# [16] = Half life period after 30 mg/kg po dose in Dogs; type: ADME, organism-based, Canis lupus familiaris; parameters: dose 30 mg/kg, route oral; conditions: dog, in vivo; procedure, shortened: as §2
# [17] = Tmax value after 15 mg/kg iv dose in Dogs; type: ADME, organism-based, Canis lupus familiaris; parameters: dose 15 mg/kg, route intravenous; conditions: dog, in vivo; procedure, shortened: as §2
# [18] = Tmax value after 30 mg/kg po dose in Dogs; type: ADME, organism-based, Canis lupus familiaris; parameters: dose 30 mg/kg, route oral; conditions: dog, in vivo; procedure, shortened: as §2
# [19] = Volume distribution after 15 mg/kg iv dose in Dogs; type: ADME, organism-based, Canis lupus familiaris; parameters: dose 15 mg/kg, route intravenous; conditions: dog, in vivo, read-out: V; procedure, shortened: as §2
# Canis familiaris = assay: Volume distribution after 30 mg/kg po dose in Dogs; type: ADME, organism-based, Canis lupus familiaris; parameters: dose 30 mg/kg, route oral; conditions: dog, in vivo; procedure, shortened: as §2
# [20] = Cmax value after 30 mg/kg po dose in Dogs; type: ADME, organism-based, Canis lupus familiaris; parameters: dose 30 mg/kg, route oral; conditions: dog, in vivo; procedure, shortened: as §2
# [21] = Cmax value after 15 mg/kg iv dose in Dogs; type: ADME, organism-based, Canis lupus familiaris; parameters: dose 15 mg/kg, route intravenous; conditions: dog, in vivo; procedure, shortened: as §2
# [22] = AUC value after 15 mg/kg iv dose in Dogs; type: ADME, organism-based, Canis lupus familiaris; parameters: dose 15 mg/kg, route intravenous; conditions: dog, plasma; procedure, shortened: as §2
# [23] = AUC value after 30 mg/kg po dose in Dogs; type: ADME, organism-based, Canis lupus familiaris; parameters: dose 30 mg/kg, route oral; conditions: dog, plasma; procedure, shortened: as §2
# [24] = Plasma clearance after 15 mg/kg iv dose in Dogs; type: ADME, organism-based, Canis lupus familiaris; parameters: dose 15 mg/kg, route intravenous; conditions: dog; procedure, shortened: as §2
# [25] = Plasma clearance after 30 mg/kg po dose in Dogs; type: ADME, organism-based, Canis lupus familiaris; parameters: dose 30 mg/kg, route oral; conditions: dog; procedure, shortened: as §2
# [26] = biological target: T2, Human rhinovirus A protease (Human rhinovirus sp.); assay: cytotoxicity against HRV Protease 3CP (serotype 2); type: functional
# [27] = biological target: T2, Human rhinovirus A protease (Human rhinovirus sp.); assay: cytotoxicity against HRV Protease 3CP (serotype 23); type: functional
# [28] = biological target: T2, Human rhinovirus A protease (Human rhinovirus sp.); assay: cytotoxicity against HRV Protease 3CP (serotype 25); type: functional
# [29] = biological target: T2, Human rhinovirus A protease (Human rhinovirus sp.); assay: cytotoxicity against HRV Protease 3CP (serotype 3); type: functional
# [30] = biological target: T2, Human rhinovirus A protease (Human rhinovirus sp.); assay: cytotoxicity against HRV Protease 3CP (serotype 39); type: functional
# [31] = biological target: T2, Human rhinovirus A protease (Human rhinovirus sp.); assay: cytotoxicity against HRV Protease 3CP (serotype 78); type: functional
# [32] = biological target: T2, Human rhinovirus A protease (Human rhinovirus sp.); assay: cytotoxicity against HRV Protease 3CP (serotype 9); type: functional
# [33] = biological target: T2, Human rhinovirus A protease (Human rhinovirus sp.); assay: cytotoxicity against HRV Protease 3CP (serotype Hanks); type: functional
# [34] = biological target: T2, Human rhinovirus A protease (Human rhinovirus sp.); assay: cytotoxicity against HRV Protease 3CP (serotype 11); type: functional
# [35] = biological target: T2, Human rhinovirus A protease (Human rhinovirus sp.); assay: cytotoxicity against HRV Protease 3CP (serotype 16); type: functional
# [36] = biological target: T2, Human rhinovirus A protease (Human rhinovirus sp.); assay: cytotoxicity against HRV Protease 3CP (serotype 19); type: functional
# [37] = Oral bioavailability after 30 mg/kg po dose in Dogs; type: ADME, organism-based, Canis lupus familiaris; conditions: dog, in vivo; procedure, shortened: as §2
# [38] = biological target: T2, Human rhinovirus A protease (Human rhinovirus sp.); assay: cytotoxicity against HRV Protease 3CP (serotype 13); type: functional
# Homo sapiens [39] = species: Homo sapiens; assay: Half life upon exposure to human plasma
# Homo sapiens [40] = species: Homo sapiens; assay: Loss of compound (%metabolized) after 30 min exposure to human liver microsomes; conditions: read-out: Metabolism
smiles,measurement,setting,value
CCOC(=O)/C=C/[C@H](CCC(N)=O)NC(=O)[C@H](Cc1ccccc1)n1cccc(NC(=O)c2cc(Cl)on2)c1=O,EC50,[1],0.024 µM
same,K obs / 1,[2],134000 M⁻¹ s⁻¹
same,CC50,[3],> 10 µM
CCOC(=O)/C=C/[C@H](CCC(N)=O)NC(=O)[C@H](Cc1ccccc1)n1cccc(NC(=O)C2CCCO2)c1=O (stereo partly drawn),EC50,[1],1.78 µM
same,K obs / 1,[2],3750 M⁻¹ s⁻¹
same,CC50,[3],> 10 µM
CCOC(=O)/C=C/[C@H](CCC(N)=O)NC(=O)[C@H](Cc1ccccc1)n1cccc(NC(=O)C(C)(C)C)c1=O,EC50,[1],0.518 µM
same,K obs / 1,[2],5040 M⁻¹ s⁻¹
same,CC50,[3],> 10 µM
CCOC(=O)/C=C/[C@H](CCC(N)=O)NC(=O)Cn1cccc(NC(=O)OCc2ccccc2)c1=O,EC50,[1],> 10 µM
same,CC50,[3],> 10 µM
CCOC(=O)/C=C/[C@H](CCC(N)=O)NC(=O)[C@H](Cc1ccccc1)n1cccc(NC(C)=O)c1=O,EC50,[1],0.888 µM
same,K obs / 1,[2],7660 M⁻¹ s⁻¹
same,CC50,[3],> 10 µM
CCOC(=O)/C=C/[C@H](CCC(N)=O)NC(=O)[C@H](Cc1ccc(F)cc1)n1cccc(NC(=O)OCc2ccccc2)c1=O,EC50,[1],0.014 µM
same,CC50,[4],> 10 µM
same,K obs / 1,[2],81400 M⁻¹ s⁻¹
same,CC50,[5],> 10 µM
same,CC50,[6],> 320 µM
CCOC(=O)/C=C/[C@H](CCC(N)=O)NC(=O)[C@H](Cc1ccccc1)n1cccc(NC(=O)OCc2ccccc2)c1=O,CC50,[7],> 10 µM
same,CC50,[8],50 µM
same,CC50,[9],> 10 µM
CCOC(=O)/C=C/[C@H](C[C@@H]1CCNC1=O)NC(=O)[C@H](Cc1ccc(F)cc1)n1cccc(NC(=O)c2cc(C)on2)c1=O,metabolised at 0.5 h,[10],95%
same,EC50,[1],0.002 µM
same,CC50,[11],> 10 µM
same,K obs / 1,[2],1.25e+06 M⁻¹ s⁻¹
same,CC50,[12],> 10 µM
same,CC50,[13],> 10 µM
CCOC(=O)/C=C/[C@H](C[C@@H]1CCNC1=O)NC(=O)[C@H](Cc1ccc(F)c(F)c1)n1cccc(NC(=O)c2cc(C)on2)c1=O,half-life,[14],1.4 h
same,metabolised at 0.5 h,[10],80%
same,EC50,[1],0.001 µM
same,CC50,[11],> 10 µM
same,K obs / 1,[2],1.8e+06 M⁻¹ s⁻¹
same,CC50,[12],> 10 µM
same,CC50,[13],> 10 µM
CCOC(=O)/C=C/[C@H](CCC(N)=O)NC(=O)[C@H](Cc1ccccc1)n1cccc(NC(=O)C2CCCC2)c1=O,EC50,[1],0.034 µM
same,K obs / 1,[2],37400 M⁻¹ s⁻¹
same,CC50,[3],> 10 µM
Cc1cc(C(=O)Nc2cccn([C@@H](Cc3ccc(F)c(F)c3)C(=O)N[C@H](/C=C/C(=O)OC(C)C)C[C@@H]3CCNC3=O)c2=O)no1,half-life,[15],3.23 h
same,half-life,[16],3.4 h
same,Tmax,[17],4 min
same,Tmax,[18],1.17 h
same,Vd,[19],4.2 L/kg
same,V,Canis familiaris,9.6 L/kg
same,Cmax,[20],3500 ng/mL
same,Cmax,[21],10600 ng/mL
same,AUC,[22],17100 ng·h/mL
same,AUC,[23],16300 ng·h/mL
same,clearance,[24],14.7 mL/min/kg
same,CL/F,[25],33 mL/min/kg
same,CC50,[11],> 10 µM
same,CC50,[26],> 10 µM
same,CC50,[27],> 10 µM
same,CC50,[28],> 10 µM
same,CC50,[29],> 10 µM
same,CC50,[30],> 10 µM
same,CC50,[31],> 10 µM
same,CC50,[32],> 10 µM
same,CC50,[33],> 10 µM
same,CC50,[12],> 10 µM
same,CC50,[34],> 10 µM
same,CC50,[13],> 10 µM
same,CC50,[35],> 10 µM
same,CC50,[36],> 10 µM
same,bioavailability,[37],48%
same,CC50,[38],> 10 µM
same,half-life,Homo sapiens [39],9.7 h
same,metabolised at 0.5 h,Homo sapiens [40],55%
